Measured values gathered from unrelated publications.
Lines come from different studies, so protocols differ.
Target: Calcium/calmodulin-dependent protein kinase type 1 (CAMK1, Homo sapiens, UniProt Q14012)

Structure (SMILES) | read-out | mode | method | concentration | setting | quantity | value
CC#CC(=O)N1CCC[C@H]1c1nc(-c2ccc(C(=O)Nc3ccccn3)cc2)c2c(N)nccn12 | enzyme activity | inhibitor |  | 1 µM |  | inhibition | 26%
C1=C/COCc2cc(ccc2OCCN2CCCC2)Nc2nccc(n2)-c2cccc(c2)COC/1 | binding |  |  | 0.1 µM |  | remaining binding | 65%
COc1ccc2oc(-c3ccc4nc(N)oc4c3)c/c(=N\c3ccccc3NC(=O)CCN)c2c1 | binding |  |  | 1 µM |  | remaining binding | 70%
Cc1cc(O)c(-c2ccc([C@@H](C)CN(C)C)cc2)c2c1[nH]c(=O)c1sccc12 | cell-free assay | inhibitor |  | 0.1 µM | lysate | inhibition | 2.27%
Cc1ccc(NC(=O)c2ccnc(C(F)(F)F)c2)cc1-c1cc(OCCO)nc(N2CCOCC2)c1 | binding |  |  | 1 µM |  | remaining binding | 100%
C=CC(=O)N1CCC([C@@H]2CCNc3c(C(N)=O)c(-c4ccc(Oc5ccccc5)cc4)nn32)CC1 | enzyme activity | inhibitor |  | 1 µM |  | inhibition | 7%
C[C@H]1CC[C@H](n2c3cnccc3c3cnc(Nc4ccc5c(n4)CCN(C(=O)CO)C5)nc32)CC1 | cell-free assay |  |  | 1 µM |  | remaining signal | 45%
CCCCC(=O)Nc1ccc(-c2ccc3ncn(CCC)c(=O)c3c2)cn1 | binding |  | competition with immobilised ligand | 0.5 µM |  | remaining binding | 88%
